# Laboratory results published in ChEMBL document CHEMBL4350961, “Discovery of Pyrrolo[3,2- d]pyrimidin-4-one Derivatives as a New Class of Potent and Cell-Active Inhibitors of P300/CBP-Associated Factor Bromodomain” (J Med Chem, 2019).
# Activity calls are given as the source filed them. No cut-off for these calls is given here.
# Tests used:
# [1] = molecular target: Myotonin-protein kinase (Homo sapiens) (UniProt Q09013); assay: Inhibition of recombinant human DMPK (1 to 549 residues) at 10 uM using KKSRGDYMTMQIG as substrate measured after 40 mins in presence of [gamma33P]ATP by scintillation counting method
# [2] = test system: Discoidin domain-containing receptor 2 (Homo sapiens), Q16832 [UNDEFINED MUTATION]; assay: Inhibition of recombinant human DDR2 S642A mutant (467 to end residues) at 10 uM using KKSRGDYMTMQIG as substrate measured after 40 mins in presence of [gamma33P]ATP by scintillation counting method
# [3] = test system: Tyrosine-protein kinase ABL1 (Homo sapiens), P00519 [H396P]; assay: Inhibition of recombinant human ABL H396P mutant (27 to end residues) at 10 uM using EAIYAAPFAKKK as substrate measured after 40 mins in presence of [gamma33P]ATP by scintillation counting method
# [4] = molecular target: G protein-coupled receptor kinase 3 (Homo sapiens) (UniProt P35626); assay: Inhibition of recombinant full-length human GRK3 at 10 uM using casein as substrate measured after 40 mins in presence of [gamma33P]ATP by scintillation counting method
# [5] = molecular target: Casein kinase I isoform gamma-1 (Homo sapiens) (UniProt Q9HCP0); assay: Inhibition of recombinant human CK1gamma1 (25 to 355 residues) at 10 uM using KRRRALS(p)VASLPGL as substrate measured after 40 mins in presence of [gamma33P]ATP by scintillation counting method
# [6] = molecular target: Homeodomain-interacting protein kinase 1 (Homo sapiens) (UniProt Q86Z02); assay: Inhibition of recombinant human activated HIPK1 (158 to 555 residues) at 10 uM using myelin basic protein as substrate measured after 40 mins in presence of [gamma33P]ATP by scintillation counting method
# [7] = molecular target: Serine/threonine-protein kinase 24 (Homo sapiens) (UniProt Q9Y6E0); assay: Inhibition of recombinant human MST3 (1 to 304 residues) at 10 uM using ERMRPRKRQGSVRRRV as substrate measured after 40 mins in presence of [gamma33P]ATP by scintillation counting method
# [8] = molecular target: Mitogen-activated protein kinase 10 (Homo sapiens) (UniProt P53779); assay: Inhibition of recombinant full-length human JNK3 at 10 uM using peptide substrate measured after 40 mins in presence of [gamma33P]ATP by scintillation counting method
# [9] = molecular target: Cyclin-dependent kinase 5/CDK5 activator 1 (Homo sapiens) (UniProt Q00535+Q15078); assay: Inhibition of recombinant full-length human CDK5/p25 at 10 uM using histone H1 as substrate measured after 40 mins in presence of [gamma33P]ATP by scintillation counting method; assay type: protein-complex assay
# [10] = molecular target: Histone acetyltransferase KAT2B (Homo sapiens, UniProt Q92831); assay: Inhibition of biotinylated peptide binding to human GST-tagged PCAF bromodomain expressed in Escherichia coli Rosetta (DE3) measured after 15 hrs by HTRF assay
# [11] = molecular target: Inhibitor of nuclear factor kappa-B kinase subunit alpha (Homo sapiens) (UniProt O15111); assay: Inhibition of recombinant full-length human IKKalpha (959 to end residues) at 10 uM using peptide substrate measured after 40 mins in presence of [gamma33P]ATP by scintillation counting method
# [12] = molecular target: Protein polybromo-1 (Homo sapiens) (UniProt Q86U86); assay: Binding affinity to human partial length PBRM1 bromodomain 2 (S178 to E291 residues) expressed in bacterial expression system at 1 uM by BROMOscan assay
# Outline: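 BROMOscan bromodomain cross-screen run by an outside service, compound at 1 µM against 32 recombinant bromodomains. Binding given as percent of control.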
# [13] = molecular target: Serine/threonine-protein kinase PLK2 (Homo sapiens) (UniProt Q9NYY3); assay: Inhibition of human Snk (65 to 409 residues) using casein as substrate measured after 40 mins in presence of [gamma33P]ATP by scintillation counting method
# Outline: (§1)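 Kinase panel of 422 kinases screened by Eurofins KinaseProfiler at a single test-compound concentration of 10 µM.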
# [14] = molecular target: Ribosomal protein S6 kinase alpha-3 (Homo sapiens) (UniProt P51812); assay: Inhibition of human Rsk2 (2 to end residues) using KKKNRTLSVA as substrate measured after 40 mins in presence of [gamma33P]ATP by scintillation counting method; outline: as §1
# [15] = molecular target: Muscle, skeletal receptor tyrosine-protein kinase (Homo sapiens) (UniProt O15146); assay: Inhibition of recombinant human MuSK (530 to end residues) at 10 uM using myelin basic protein as substrate measured after 40 mins in presence of [gamma33P]ATP by scintillation counting method
# [16] = molecular target: Serine/threonine-protein kinase STK11 (Homo sapiens) (UniProt Q15831); assay: Inhibition of recombinant full-length human LKB1 at 10 uM using LSNLYHQGKFLQTFCGSPLYRRR as substrate measured after 40 mins in presence of [gamma33P]ATP by scintillation counting method
# [17] = molecular target: cGMP-dependent protein kinase 1 (Homo sapiens) (UniProt Q13976); assay: Inhibition of recombinant full-length human PKG1beta at 10 uM using RRRLSFAEPG as substrate measured after 40 mins in presence of [gamma33P]ATP by scintillation counting method
# [18] = molecular target: MAP/microtubule affinity-regulating kinase 4 (Homo sapiens) (UniProt Q96L34); assay: Inhibition of recombinant full-length human MARK4 at 10 uM using KKKVSRSGLYRSPSMPENLNRPR as substrate measured after 40 mins in presence of [gamma33P]ATP by scintillation counting method
# Homo sapiens = species on record: Homo sapiens; assay: Inhibition of recombinant full-length human PI3K p110alpha/p65alpha (1 to 571 residues) at 10 uM using phosphatidylinositol-4, 5-bisphosphate as substrate measured after 40 mins by HTRF assay
# [19] = molecular target: Serine/threonine-protein kinase SIK3 (Homo sapiens) (UniProt Q9Y2K2); assay: Inhibition of human SIK3 (1 to 307 residues) using KKKVSRSGLYRSPSMPENLNRPR as substrate measured after 40 mins in presence of [gamma33P]ATP by scintillation counting method; outline: as §1
# [20] = molecular target: ALK tyrosine kinase receptor (Homo sapiens) (UniProt Q9UM73); assay: Inhibition of recombinant human ALK (1058 to end residues) at 10 uM using KKKSPGEYVNIEF as substrate measured after 40 mins in presence of [gamma33P]ATP by scintillation counting method
# [21] = molecular target: Protein kinase C theta type (Homo sapiens) (UniProt Q04759); assay: Inhibition of recombinant full-length human PKCtheta at 10 uM using histone H1as substrate measured after 40 mins in presence of [gamma33P]ATP by scintillation counting method
# [22] = molecular target: Tyrosine-protein kinase ZAP-70 (Homo sapiens) (UniProt P43403); assay: Inhibition of recombinant full-length human ZAP70 at 10 uM using poly(Glu, Tyr) 4:1 as substrate measured after 40 mins in presence of [gamma33P]ATP by scintillation counting method
# Tyrosine-protein kinase ZAP-70 (Homo sapiens), sequence (P43403 whole entry): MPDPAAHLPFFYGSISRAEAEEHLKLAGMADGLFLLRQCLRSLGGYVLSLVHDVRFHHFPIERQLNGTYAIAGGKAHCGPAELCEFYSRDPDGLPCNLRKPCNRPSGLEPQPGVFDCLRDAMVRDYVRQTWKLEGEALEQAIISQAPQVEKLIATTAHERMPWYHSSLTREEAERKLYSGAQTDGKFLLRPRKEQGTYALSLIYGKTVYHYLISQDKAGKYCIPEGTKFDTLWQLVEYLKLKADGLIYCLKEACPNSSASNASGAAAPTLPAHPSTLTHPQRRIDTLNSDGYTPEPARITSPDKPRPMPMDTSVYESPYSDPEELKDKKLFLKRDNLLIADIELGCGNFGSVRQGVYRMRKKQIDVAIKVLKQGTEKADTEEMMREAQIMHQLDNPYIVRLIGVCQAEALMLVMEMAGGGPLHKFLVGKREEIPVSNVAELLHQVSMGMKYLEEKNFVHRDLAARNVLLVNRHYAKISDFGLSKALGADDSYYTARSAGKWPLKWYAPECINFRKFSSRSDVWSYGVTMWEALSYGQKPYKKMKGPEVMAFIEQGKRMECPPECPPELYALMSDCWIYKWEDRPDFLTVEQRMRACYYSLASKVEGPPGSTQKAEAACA
# Inhibitor of nuclear factor kappa-B kinase subunit alpha (Homo sapiens), sequence (O15111 whole entry, the tested form may be a part): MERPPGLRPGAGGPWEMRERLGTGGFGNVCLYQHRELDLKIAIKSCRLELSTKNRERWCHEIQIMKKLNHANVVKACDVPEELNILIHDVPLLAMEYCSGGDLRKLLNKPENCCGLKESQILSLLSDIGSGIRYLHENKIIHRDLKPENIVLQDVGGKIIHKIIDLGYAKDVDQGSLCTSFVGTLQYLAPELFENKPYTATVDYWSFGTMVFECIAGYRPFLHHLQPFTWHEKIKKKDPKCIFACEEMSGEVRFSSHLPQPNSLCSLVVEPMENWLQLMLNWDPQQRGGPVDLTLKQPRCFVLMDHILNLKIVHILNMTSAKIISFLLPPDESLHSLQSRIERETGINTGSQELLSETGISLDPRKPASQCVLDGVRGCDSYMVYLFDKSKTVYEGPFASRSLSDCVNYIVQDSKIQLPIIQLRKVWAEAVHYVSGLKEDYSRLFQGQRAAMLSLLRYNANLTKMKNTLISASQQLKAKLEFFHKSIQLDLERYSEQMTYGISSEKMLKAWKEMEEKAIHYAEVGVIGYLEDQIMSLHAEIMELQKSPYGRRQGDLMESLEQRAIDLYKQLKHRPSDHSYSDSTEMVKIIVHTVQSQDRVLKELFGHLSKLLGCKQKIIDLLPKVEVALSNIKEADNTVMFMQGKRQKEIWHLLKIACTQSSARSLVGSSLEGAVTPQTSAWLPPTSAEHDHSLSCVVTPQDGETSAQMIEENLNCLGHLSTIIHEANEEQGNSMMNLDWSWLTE
# Serine/threonine-protein kinase PLK2 (Homo sapiens), sequence (Q9NYY3 whole entry, looked up, the tested form may be a part): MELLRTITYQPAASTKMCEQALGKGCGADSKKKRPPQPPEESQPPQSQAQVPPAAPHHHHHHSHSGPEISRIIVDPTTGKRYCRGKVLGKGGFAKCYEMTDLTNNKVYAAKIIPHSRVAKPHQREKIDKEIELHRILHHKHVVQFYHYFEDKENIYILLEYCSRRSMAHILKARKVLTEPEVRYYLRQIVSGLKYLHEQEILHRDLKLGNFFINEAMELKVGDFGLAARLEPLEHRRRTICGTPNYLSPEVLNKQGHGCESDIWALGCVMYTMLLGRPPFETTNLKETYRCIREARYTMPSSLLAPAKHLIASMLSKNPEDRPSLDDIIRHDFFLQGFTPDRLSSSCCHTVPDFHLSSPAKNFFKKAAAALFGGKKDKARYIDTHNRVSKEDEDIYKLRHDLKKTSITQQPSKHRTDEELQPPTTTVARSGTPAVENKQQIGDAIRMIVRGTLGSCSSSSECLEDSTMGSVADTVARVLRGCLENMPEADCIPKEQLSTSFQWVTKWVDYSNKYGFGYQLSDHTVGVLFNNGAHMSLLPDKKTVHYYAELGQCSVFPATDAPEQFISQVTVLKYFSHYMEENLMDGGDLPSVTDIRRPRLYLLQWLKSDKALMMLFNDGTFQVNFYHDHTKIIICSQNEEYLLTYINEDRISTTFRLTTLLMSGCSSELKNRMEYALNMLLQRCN
# Serine/threonine-protein kinase 24 (Homo sapiens), sequence (Q9Y6E0 whole entry, looked up, the tested form may be a part): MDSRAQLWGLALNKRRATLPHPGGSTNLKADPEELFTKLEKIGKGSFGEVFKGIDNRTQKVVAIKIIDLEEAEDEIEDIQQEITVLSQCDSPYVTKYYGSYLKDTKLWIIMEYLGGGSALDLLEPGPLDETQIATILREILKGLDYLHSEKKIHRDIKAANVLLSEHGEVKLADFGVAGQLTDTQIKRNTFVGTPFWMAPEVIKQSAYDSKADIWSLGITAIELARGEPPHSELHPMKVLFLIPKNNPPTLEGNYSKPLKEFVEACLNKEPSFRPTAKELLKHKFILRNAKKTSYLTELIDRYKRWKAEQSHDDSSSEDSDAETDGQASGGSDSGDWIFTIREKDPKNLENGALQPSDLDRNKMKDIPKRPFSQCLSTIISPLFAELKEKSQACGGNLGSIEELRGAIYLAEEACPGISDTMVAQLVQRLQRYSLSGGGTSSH
# Serine/threonine-protein kinase STK11 (Homo sapiens), sequence (Q15831 whole entry): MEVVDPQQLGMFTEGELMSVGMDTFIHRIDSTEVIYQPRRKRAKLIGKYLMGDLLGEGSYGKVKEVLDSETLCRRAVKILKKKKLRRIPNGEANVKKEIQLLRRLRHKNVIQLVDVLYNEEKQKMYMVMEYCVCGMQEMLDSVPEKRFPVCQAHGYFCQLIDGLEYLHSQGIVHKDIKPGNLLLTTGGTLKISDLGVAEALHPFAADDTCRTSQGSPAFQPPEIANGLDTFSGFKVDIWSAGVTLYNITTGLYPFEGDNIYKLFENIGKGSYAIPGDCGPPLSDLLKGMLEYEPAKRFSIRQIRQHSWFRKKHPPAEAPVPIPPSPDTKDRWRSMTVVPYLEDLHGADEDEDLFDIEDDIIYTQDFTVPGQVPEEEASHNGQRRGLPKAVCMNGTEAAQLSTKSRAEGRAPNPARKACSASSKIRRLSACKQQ
# Ribosomal protein S6 kinase alpha-3 (Homo sapiens), sequence (P51812 whole entry): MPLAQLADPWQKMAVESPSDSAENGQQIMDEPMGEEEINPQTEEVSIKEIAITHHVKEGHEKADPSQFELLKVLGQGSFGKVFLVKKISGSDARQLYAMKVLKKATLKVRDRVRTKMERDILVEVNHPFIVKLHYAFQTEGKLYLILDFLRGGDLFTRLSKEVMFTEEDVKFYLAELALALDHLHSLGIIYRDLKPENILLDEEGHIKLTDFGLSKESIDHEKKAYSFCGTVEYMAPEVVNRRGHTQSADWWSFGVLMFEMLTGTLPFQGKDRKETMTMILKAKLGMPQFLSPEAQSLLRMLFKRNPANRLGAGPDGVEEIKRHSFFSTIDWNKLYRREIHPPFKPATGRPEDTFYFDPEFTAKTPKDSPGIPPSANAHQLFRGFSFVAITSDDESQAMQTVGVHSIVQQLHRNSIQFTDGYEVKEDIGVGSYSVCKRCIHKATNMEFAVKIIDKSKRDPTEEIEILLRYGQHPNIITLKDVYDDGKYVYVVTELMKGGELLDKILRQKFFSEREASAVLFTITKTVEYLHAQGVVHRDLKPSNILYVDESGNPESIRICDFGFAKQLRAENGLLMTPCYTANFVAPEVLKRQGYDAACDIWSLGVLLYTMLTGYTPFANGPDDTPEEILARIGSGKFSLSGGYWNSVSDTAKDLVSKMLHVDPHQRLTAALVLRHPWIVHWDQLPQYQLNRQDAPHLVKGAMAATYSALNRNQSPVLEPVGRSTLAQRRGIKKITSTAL
# MAP/microtubule affinity-regulating kinase 4 (Homo sapiens), sequence (Q96L34 whole entry, the tested form may be a part): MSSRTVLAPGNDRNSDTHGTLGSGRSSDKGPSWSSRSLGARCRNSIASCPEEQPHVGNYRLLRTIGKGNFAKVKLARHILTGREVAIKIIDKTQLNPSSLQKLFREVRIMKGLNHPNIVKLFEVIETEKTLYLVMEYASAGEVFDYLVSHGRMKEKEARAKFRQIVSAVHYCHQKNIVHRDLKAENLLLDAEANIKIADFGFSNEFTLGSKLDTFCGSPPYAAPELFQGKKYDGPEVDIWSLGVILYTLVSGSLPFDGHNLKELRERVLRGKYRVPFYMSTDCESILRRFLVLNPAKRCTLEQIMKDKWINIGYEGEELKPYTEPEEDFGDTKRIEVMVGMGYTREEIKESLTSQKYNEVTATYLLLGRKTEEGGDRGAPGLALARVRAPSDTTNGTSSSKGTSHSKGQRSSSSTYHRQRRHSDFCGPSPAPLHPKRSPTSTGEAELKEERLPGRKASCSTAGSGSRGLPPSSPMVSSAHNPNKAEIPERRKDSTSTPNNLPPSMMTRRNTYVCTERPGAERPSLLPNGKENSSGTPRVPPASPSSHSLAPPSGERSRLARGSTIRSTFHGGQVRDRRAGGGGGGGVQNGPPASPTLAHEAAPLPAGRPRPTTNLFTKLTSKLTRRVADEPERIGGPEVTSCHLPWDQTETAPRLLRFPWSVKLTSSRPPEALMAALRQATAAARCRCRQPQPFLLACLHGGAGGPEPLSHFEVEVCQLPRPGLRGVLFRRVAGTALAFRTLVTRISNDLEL
# Casein kinase I isoform gamma-1 (Homo sapiens), sequence (Q9HCP0 whole entry, looked up, the tested form may be a part, canonical isoform): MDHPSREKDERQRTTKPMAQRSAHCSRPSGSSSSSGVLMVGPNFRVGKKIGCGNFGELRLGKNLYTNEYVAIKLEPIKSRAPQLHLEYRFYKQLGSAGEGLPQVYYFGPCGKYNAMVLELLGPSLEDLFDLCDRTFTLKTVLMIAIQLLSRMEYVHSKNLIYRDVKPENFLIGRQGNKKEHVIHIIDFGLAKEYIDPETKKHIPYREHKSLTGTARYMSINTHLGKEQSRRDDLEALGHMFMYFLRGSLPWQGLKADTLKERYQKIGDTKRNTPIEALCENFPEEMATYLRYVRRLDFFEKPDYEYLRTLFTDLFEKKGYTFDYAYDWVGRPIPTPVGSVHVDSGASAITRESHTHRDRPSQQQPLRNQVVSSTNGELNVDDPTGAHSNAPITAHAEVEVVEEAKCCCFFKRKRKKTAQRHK
smiles,measurement,setting,value
CN1C[C@H](Nc2nc3cc[nH]c3c(=O)n2C)C[C@H](c2ccc3c(c2)OCCO3)C1,inhibition,[1],inactive
same,inhibition,[2],inactive
same,inhibition,[3],inactive
same,inhibition,[4],inactive
same,inhibition,[5],inactive
same,inhibition,[6],inactive
same,inhibition,[7],inactive
same,inhibition,[8],inactive
same,inhibition,[9],inactive
same,IC50,[10],7 nM
same,inhibition,[11],inactive
same,Activity,[12],inactive
same,inhibition,[13],inactive
same,inhibition,[14],inactive
same,inhibition,[15],inactive
same,inhibition,[16],inactive
same,inhibition,[17],inactive
same,inhibition,[18],inactive
same,inhibition,Homo sapiens,inactive
same,inhibition,[19],inactive
same,inhibition,[20],inactive
same,inhibition,[21],inactive
same,inhibition,[22],inactive
